Assay results published in ChEMBL document CHEMBL1671800, “Synthesis and antimycobacterial properties of N-substituted 6-amino-5-cyanopyrazine-2-carboxamides” (2011).
≈ marks a conversion by molar mass, not a printed value. Calls of active or inactive are those of the source. The calls are words filed in the database; no cut-off is given here.

Legend:
[1] = system: Candida albicans; experiment: Antifungal activity against Candida albicans ATCC 44859 after 48 hrs by broth microdilution method; format: functional
Procedure, shortened: (§1)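 Broth microdilution. Compounds in DMSO were diluted twofold in RPMI 1640 with glutamine, buffered to pH 7.0 with MOPS. Final DMSO was at most 2.5% (v/v). Plates were incubated statically, in the dark and humid, at 35 °C and read at 24 and 48 h.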

[2] = system: Pichia kudriavzevii; experiment: Antifungal activity against Candida krusei E28 after 24 hrs by broth microdilution method; format: functional; procedure, shortened: as §1
[3] = system: Aspergillus fumigatus; experiment: Antifungal activity against Aspergillus fumigatus 231 after 24 hrs by broth microdilution method; format: functional; procedure, shortened: as §1
[4] = system: Candida tropicalis; experiment: Antifungal activity against Candida tropicalis 156 after 24 hrs by broth microdilution method; format: functional; procedure, shortened: as §1
[5] = system: Pichia kudriavzevii; experiment: Antifungal activity against Candida krusei E28 after 48 hrs by broth microdilution method; format: functional; procedure, shortened: as §1
[6] = system: Aspergillus fumigatus; experiment: Antifungal activity against Aspergillus fumigatus 231 after 48 hrs by broth microdilution method; format: functional; procedure, shortened: as §1
[7] = system: Nakaseomyces glabratus; experiment: Antifungal activity against Candida glabrata 20/I after 24 hrs by broth microdilution method; format: functional; procedure, shortened: as §1
[8] = system: Trichophyton mentagrophytes; experiment: Antifungal activity against Trichophyton mentagrophytes 445 after 120 hrs by broth microdilution method; format: functional
Procedure, shortened: (§2)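 Trichophyton mentagrophytes was tested by twofold broth microdilution in MOPS-buffered RPMI 1640 with glutamine, pH 7.0, with final DMSO at most 2.5% (v/v). Incubation was static, dark and humid at 35 °C, and plates were read at 72 and 120 h.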

[9] = system: Lichtheimia corymbifera; experiment: Antifungal activity against Absidia corymbifera 272 after 48 hrs by broth microdilution method; format: functional; procedure, shortened: as §1
[10] = system: Candida albicans; experiment: Antifungal activity against Candida albicans ATCC 44859 after 24 hrs by broth microdilution method; format: functional; procedure, shortened: as §1
[11] = system: Lichtheimia corymbifera; experiment: Antifungal activity against Absidia corymbifera 272 after 24 hrs by broth microdilution method; format: functional; procedure, shortened: as §1
[12] = system: Candida tropicalis; experiment: Antifungal activity against Candida tropicalis 156 after 48 hrs by broth microdilution method; format: functional; procedure, shortened: as §1
[13] = system: Nakaseomyces glabratus; experiment: Antifungal activity against Candida glabrata 20/I after 48 hrs by broth microdilution method; format: functional; procedure, shortened: as §1
[14] = system: Trichophyton mentagrophytes; experiment: Antifungal activity against Trichophyton mentagrophytes 445 after 72 hrs by broth microdilution method; format: functional; procedure, shortened: as §2
[15] = system: Trichosporon beigelii; experiment: Antifungal activity against Trichosporon beigelii 1188 after 48 hrs by broth microdilution method; format: functional; procedure, shortened: as §1
[16] = system: Trichosporon beigelii; experiment: Antifungal activity against Trichosporon beigelii 1188 after 24 hrs by broth microdilution method; format: functional; procedure, shortened: as §1
[17] = system: Mycobacterium avium; experiment: Antimycobacterial activity against Mycobacterium avium CNCTC My 80/72 after 14 days by microdilution method; format: functional; conditions: CNCTC My 80/72, 336 h
Procedure, shortened: (§3)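 Compounds in DMSO were diluted in Šula's semisynthetic medium, pH 5.5, to final 200–3.125 μg/mL, with DMSO at most 1% (v/v). Mycobacteria were added as a suspension in isotonic saline and grown at 37 °C. MIC was read visually after 14 days as the lowest concentration inhibiting growth.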

[18] = system: Enterobacter sp.; experiment: Antibacterial activity against Enterobacter sp. J 14365/ 08 after 24 to 48 hrs by broth microdilution method; format: functional, organism-based
[19] = system: Staphylococcus aureus; experiment: Antibacterial activity against Staphylococcus aureus CCM 4516/08 after 24 to 48 hrs by broth microdilution method; format: functional, organism-based
Procedure, shortened: (§4)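 Strains subcultured on Mueller-Hinton agar at 35 °C and passaged onto MHA before testing. Inoculum suspended in sterile 0.85% saline and adjusted to 0.5 McFarland (1.5×10^8 CFU/mL). Compounds in DMSO (final ≤1% v/v) in Mueller-Hinton broth at pH 7.0, with medium and DMSO-alone controls. Static incubation at 35 °C; MIC taken as 95% growth inhibition versus control at 24 and 48 h.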

[20] = system: Klebsiella pneumoniae; experiment: Antibacterial activity against ESBL-positive Klebsiella pneumoniae J 14368/08 after 24 to 48 hrs by broth microdilution method; format: functional, organism-based
[21] = system: Mycobacterium tuberculosis; experiment: Antimycobacterial activity against Mycobacterium tuberculosis H37Rv CNCTC My 331/88 after 14 days by microdilution method; format: functional; conditions: H37Rv CNCTC My 331/88, 336 h; procedure, shortened: as §3
[22] = system: Staphylococcus epidermidis; experiment: Antibacterial activity against Staphylococcus epidermidis H 6966/08 after 24 to 48 hrs by broth microdilution method; format: functional, organism-based
[23] = system: Staphylococcus aureus; experiment: Antibacterial activity against methicillin-resistant Staphylococcus aureus H 5996/08 after 24 to 48 hrs by broth microdilution method; format: functional, organism-based
Procedure, shortened: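 Strains were subcultured on Mueller-Hinton agar at 35 °C, and the inoculum was suspended in 0.85% saline to 0.5 McFarland (1.5×10^8 CFU/mL). Microdilution was done in Mueller-Hinton broth, pH 7.0, with final DMSO at most 1% (v/v). MIC, set at 95% growth inhibition versus control, was read after 24 and 48 h of static incubation at 35 °C.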

[24] = system: Pseudomonas aeruginosa; experiment: Antibacterial activity against Pseudomonas aeruginosa CCM 1961 after 24 to 48 hrs by broth microdilution method; format: functional, organism-based; procedure, shortened: as §4
[25] = system: Escherichia coli; experiment: Antibacterial activity against Escherichia coli CCM 4517 after 24 to 48 hrs by broth microdilution method; format: functional, organism-based; procedure, shortened: as §4
[26] = system: Mycobacterium avium; experiment: Antimycobacterial activity against Mycobacterium avium CNCTC My 152/73 after 14 days by microdilution method; format: functional; conditions: CNCTC My 152/73, 336 h; procedure, shortened: as §3
[27] = system: Klebsiella pneumoniae; experiment: Antibacterial activity against Klebsiella pneumoniae D11750/08 after 24 to 48 hrs by broth microdilution method; format: functional, organism-based
[28] = system: Mycobacterium kansasii; experiment: Antimycobacterial activity against Mycobacterium kansasii CNCTC My 235/80 after 6 days by microdilution method; format: functional; conditions: CNCTC My 235/80, 144 h
Procedure, shortened: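 Compounds were dissolved in DMSO and diluted in Šula's semisynthetic medium at pH 5.5, at final concentrations of 200 to 3.125 μg/mL in twofold steps; DMSO stayed ≤1% v/v. The strain was added as a suspension in isotonic saline and incubated at 37 °C. Growth was read visually after 6 days; MIC is the lowest concentration that inhibited growth. Pyrazinamide served as standard.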

[29] = Aspergillus fumigatus, 231, 24 h
[30] = Aspergillus fumigatus, 231, 48 h
[31] = Trichophyton mentagrophytes, 445, 120 h
[32] = Lichtheimia corymbifera, 272, 48 h
[33] = Lichtheimia corymbifera, 272, 24 h
[34] = Trichophyton mentagrophytes, 445, 72 h
[35] = Trichosporon beigelii, 1188, 48 h
[36] = Trichosporon beigelii, 1188, 24 h

Compound	MIC [7]	MIC [13]	MIC ([1]; ATCC 44859, 48 h)	MIC ([2]; E28, 24 h)	MIC [3, 29]	MIC ([4]; Candida tropicalis, 156, 24 h)	MIC ([5]; E28, 48 h)	MIC [6, 30]	MIC [8, 31]	MIC [9, 32]	MIC ([10]; ATCC 44859, 24 h)	MIC [11, 33]	MIC ([12]; Candida tropicalis, 156, 48 h)	MIC [14, 34]	MIC [15, 35]	MIC [16, 36]	MIC [17]	Activity [18]	Activity [19]	Activity [20]	further results
NYSTATIN	1.95 µM	1.95 µM																			MIC [1]: 1.95 µM; MIC [2]: 1.95 µM; MIC [3]: 1.95 µM; MIC [4]: 1.95 µM; MIC [5]: 3.9 µM; MIC [6]: 3.9 µM; MIC [8]: 7.81 µM; MIC [9]: 31.2 µM; MIC [10]: 0.98 µM; MIC [11]: 15.6 µM; MIC [12]: 3.9 µM; MIC [14]: 3.9 µM; MIC [15]: 1.95 µM; MIC [16]: 1.95 µM
OC(Cn1cncn1)(Cn1cncn1)c1ccc(F)cc1F [FLUCONAZOLE]	62.5 µM (≈ 19.1 µg/mL)	250 µM (≈ 76.6 µg/mL)	0.24 µM (≈ 0.0735 µg/mL)	125 µM (≈ 38.3 µg/mL)	> 500 µM	> 500 µM	250 µM (≈ 76.6 µg/mL)	> 500 µM	125 µM (≈ 38.3 µg/mL)	> 500 µM	0.24 µM (≈ 0.0735 µg/mL)	> 500 µM	> 500 µM	7.81 µM (≈ 2.39 µg/mL)	500 µM (≈ 153 µg/mL)	250 µM (≈ 76.6 µg/mL)					
CCCCCNc1nc(C(N)=O)cnc1C#N	250 µM (≈ 58.3 µg/mL)	> 250 µM	> 250 µM	62.5 µM (≈ 14.6 µg/mL)	250 µM (≈ 58.3 µg/mL)	> 250 µM	250 µM (≈ 58.3 µg/mL)	> 250 µM	> 250 µM	> 250 µM	250 µM (≈ 58.3 µg/mL)	125 µM (≈ 29.2 µg/mL)	> 250 µM	> 250 µM	> 250 µM	> 250 µM	> 200 mg/L	inactive	inactive	inactive	MIC [21]: > 200 mg/L; Activity [22]: inactive; Activity [23]: inactive; Activity [24]: inactive; Activity [25]: inactive; MIC [26]: > 200 mg/L; Activity [27]: inactive; MIC [28]: > 200 mg/L
N#Cc1ncc(C(N)=O)nc1Cl	> 500 µM	> 500 µM	125 µM (≈ 22.8 µg/mL)	> 500 µM	> 500 µM	> 500 µM	> 500 µM	> 500 µM	62.5 µM (≈ 11.4 µg/mL)	250 µM (≈ 45.6 µg/mL)	125 µM (≈ 22.8 µg/mL)	250 µM (≈ 45.6 µg/mL)	> 500 µM	62.5 µM (≈ 11.4 µg/mL)	> 500 µM	> 500 µM	25 mg/L (≈ 137 µM)	inactive	inactive	inactive	MIC [21]: 25 mg/L (≈ 137 µM); Activity [22]: inactive; Activity [23]: inactive; Activity [24]: inactive; Activity [25]: inactive; MIC [26]: 25 mg/L (≈ 137 µM); Activity [27]: inactive; MIC [28]: 25 mg/L (≈ 137 µM)
